Results from PMC7962621 (Cell, 2019).

What was measured:
[1] = relative to native insulin; ref Wang et al., 2018; cited from earlier work
[2] = tested on: CD4 T cells from DQ8+ T1D subjects; experiment: CFSE proliferation assay with immobilized peptide/DQ8 complexes, T1D subjects; assay type: cell-based, human; conditions: peptide-loaded DQ8 immobilized (10 μM), 7 days, CFSElow CD4 T cells; n = 3
Method in brief: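 Freshly isolated PBMCs were washed in warm PBS and labelled with 1 μM CFSE for 1–2 min at 37 °C, then quenched with chilled medium. Thrombin-cleaved, CLIP-free DQ8 monomers (0.5 μM) were loaded with peptide (100 μM) for 72 h at 37 °C in pH 5.5 citrate phosphate buffer, then immobilized in wells. Unstimulated cells served as negative control and anti-CD3/CD28 as positive control.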

DQ8 = conditions: two registers placing nonacidic residues at P1 and P9; background statement; cited from earlier work

Substance	Fold potency vs native insulin B:9–23 [1]	Stimulation of CD4 T cells from DQ8+ T1D subjects [2]	Binding of insulin B:9–23 peptide to DQ8 (DQ8)
SHLVEELYLVAGEEG [superagonist]	about 1,000 fold	–	–
CARQRFWSGPLFDYW [h-Id]	–	no significant responses	–
native insulin: insulin B:9–23 peptide SHLVEALYLVCGERG	–	no significant responses	binds poorly to DQ8
SHLVEALYLVCGEEG [mimotope]	100 fold	–	–
